In ChEMBL document CHEMBL5032534, “COUPY Coumarins as Novel Mitochondria-Targeted Photodynamic Therapy Anticancer Agents” (J Med Chem, 2021):
Active and inactive are the calls of the source. The rule behind the calls is not given here.

Columns and labels:
[1] = Selectivity index, ratio of IC50 for cytotoxicity against BGM cells assessed as reduction in cell viability in dark to IC50 for cytotoxicity against human HeLA cells assessed as reduction in cell viability in dark; assay type: toxicity, cell-based; conditions: African green monkey (BGM cells), BGM cells versus HeLa cells, read-out: Ratio IC50
Method in brief: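 Selectivity factor is the dark IC50 in BGM normal renal cells over the dark IC50 in HeLa cells. Both come from the MTT phototoxicity procedure without irradiation.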

[2] = Selectivity index, ratio of IC50 for cytotoxicity against CHO cells to IC50 for antiproliferative activity against A2780 cells; assay type: toxicity, cell-based; conditions: Chinese hamster (CHO cells); human (A2780 cells), CHO cells versus A2780 cells; read-out: Ratio IC50
Method in brief: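 Selectivity factor is the IC50 in CHO cells over the IC50 in A2780 cells. Both were measured after 48 h of continuous treatment by MTT.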

[3] = Phototoxicity index, ratio of IC50 for cytotoxicity against human HeLa cells assessed as reduction in cell viability in dark under hypoxic condition to IC50 for phototoxicity against human HeLa cells upon LED light irradiation under hypoxic condition; assay type: toxicity, cell-based
Method in brief: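 Phototoxic index is the dark IC50 over the irradiated IC50 in HeLa cells. Both come from the MTT schedule of 1 h dark incubation plus 1 h visible-LED irradiation, then recovery in drug-free medium, run under 21% or 2% O2 as stated in the line.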

HeLa [4] = assay: Induction of ROS generation in human HeLa cells assessed as increase in intracellular ROS level at 5 uM incubated for 1 hr in dark followed by irradiation with visible light for 1 hr under hypoxic condition by DCFH-DA staining based flow cytometric analysis; assay type: functional, cell-based; conditions: time 2.0 hrs
Method in brief: (§1)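 HeLa cells were seeded at 2 × 10^4/well for 24 h under 21% or 2% O2. They were co-treated with 5 μM compound plus a scavenger, which stayed present throughout: NAC 5 mM, NaN3 5 mM, mannitol 50 mM, tiron 5 mM, sodium pyruvate 10 mM or Trolox 0.1 mM. Cells were held 1 h dark, then 1 h under visible light, stained 30 min with 10 μM DCFH-DA, trypsinized and analysed by flow cytometry. At least two independent experiments, n = 3.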

HeLa [5] = assay: Induction of mitochondrial membrane potential loss in human HeLa cells at 5 uM measured after 24 hrs by JC-1 dye-based flow cytometric analysis; assay type: functional, cell-based
Method in brief: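 HeLa cells were seeded at 1.5 × 10^5 in 12-well plates for 24 h and treated for 24 h. Vehicle control held 0.4% DMSO and antimycin A (50 μM) served as positive control. Cells were stained with JC-1 (1 μM, 20 min) and analysed by flow cytometry (10^4 events; ex 488 nm; green 530 nm and red 585 nm channels). At least two independent experiments.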

HeLa [6] = assay: Induction of autophagy in human HeLa cells assessed as increase in MDC-positive autophagic vesicles at 5 uM preincubated for 30 mins followed by light irradiation for 1 hr and further incubated for 6 hrs in drug-free medium by MDC staining based confocal microscopic analysis; assay type: functional, cell-based; conditions: time 1.5 hrs
Method in brief: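 HeLa cells were seeded at 1.5 × 10^4 cells/cm2 in chamber slides and given 0.5 h compound incubation, then 1 h visible-light irradiation. Medium was replaced for a 6 h recovery. Cells were stained with monodansylcadaverine (0.05 mM in PBS, 10 min, 310 K) and imaged by confocal microscopy (ex 405 nm). Vacuoles were counted in at least 10 cells from two experiments. Controls were starvation in EBSS for 2 h and resveratrol 50 μM for 2 h.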

HeLa [7] = assay: Effect on cell cycle distribution in human HeLa cells at 5 uM incubated for 30 mins in dark by RNase/propidium iodide staining based FACS analysis; assay type: functional
Method in brief: (§2)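 HeLa cells were seeded at 1.5 × 10^5/well and treated for 0.5 h, with or without 1 h visible-light irradiation, followed by 24 h recovery. Cells were fixed in ice-cold 70% ethanol for 1 h and stained with PI (40 μg/mL) plus RNase (1 μg/mL) for 30 min at 310 K. Analysis was by flow cytometry in the FL2-A channel. At least two independent experiments, n = 3.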

HeLa [8] = assay: Effect on cell cycle distribution in human HeLa cells assessed as reduction in G1 phase population at 5 uM preincubated for 30 mins in dark followed by light irradiation for 1 hr by RNase/propidium iodide staining based FACS analysis; assay type: functional; conditions: time 1.5 hrs; method in brief: as §2
HeLa [9] = assay: Induction of apoptosis in human HeLa cells assessed as increase in total apoptotic cells at 5 uM preincubated for 30 mins in dark followed by irradiation for 1 hr and measured after 24 hrs by Annexin V-FITC/ Propidium iodide staining based flow cytometry analysis; assay type: functional, cell-based; conditions: time 25.5 hrs
Method in brief: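 HeLa cells were seeded at 1.5 × 10^5/well overnight and treated for 0.5 h, with or without 1 h visible-light irradiation, followed by 24 h recovery. Cells were trypsinized, resuspended in binding buffer, labelled with FITC-Annexin V and propidium iodide for 15 min at room temperature in the dark, and analysed by flow cytometry. Cisplatin (30 μM) served as positive control.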

[10] = Drug uptake in human HeLa cells at 1 uM incubated for 30 mins by confocal microscopic analysis; assay type: ADME, cell-based; conditions: 0.5 h
Method in brief: (§3)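 HeLa cells in high-glucose DMEM with 10% fetal calf serum were seeded on glass-bottom dishes for 24 h, then loaded with compound for 30 min at 37 °C. They were washed three times with DPBS and kept in phenol-red-free low-glucose DMEM. Live cells were imaged by confocal microscopy at 37 °C with 5% CO2, excited at 561 nm, with emission collected from 570 to 670 nm.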

[11] = Drug uptake in mitochondria of human HeLa cells assessed as drug accumulation at 1 uM measured after 30 mins by confocal microscopic analysis; assay type: ADME; conditions: 0.5 h; method in brief: as §3
[12] = Drug uptake in nucleolus of human HeLa cells assessed as drug accumulation at 1 uM measured after 30 mins by confocal microscopic analysis; assay type: ADME, subcellular; conditions: 0.5 h; method in brief: as §3
HeLa [13] = assay: Induction of ROS generation in human HeLa cells at 5 uM incubated for 1 hr in dark followed by irradiation with visible light for 1 hr under normoxic condition in presence of 5 mM NAC by DCFH-DA staining based flow cytometric analysis; assay type: functional, cell-based; conditions: time 2.0 hrs; method in brief: as §1
HeLa [14] = assay: Induction of ROS generation in human HeLa cells at 5 uM incubated for 1 hr in dark followed by irradiation with visible light for 1 hr under hypoxic condition in presence of 5 mM NAC by DCFH-DA staining based flow cytometric analysis; assay type: functional, cell-based; conditions: time 2.0 hrs; method in brief: as §1
HeLa [15] = assay: Induction of ROS generation in human HeLa cells at 5 uM incubated for 1 hr in dark followed by irradiation with visible light for 1 hr under normoxic condition in presence of Trolox by DCFH-DA staining based flow cytometric analysis; assay type: functional, cell-based; conditions: time 2.0 hrs; method in brief: as §1
HeLa [16] = assay: Induction of ROS generation in human HeLa cells at 5 uM incubated for 1 hr in dark followed by irradiation with visible light for 1 hr under normoxic condition in presence of NaN3 by DCFH-DA staining based flow cytometric analysis; assay type: functional, cell-based; conditions: time 2.0 hrs; method in brief: as §1
[17] = Induction of singlet oxygen generation in air-saturated DCM solution assessed as reduction in 1,3-diphenylisobenzofuran absorption irradiated with 505 nanometer green light by DPBF-based assay; assay type: functional
HeLa [18] = assay: Induction of autophagy in human HeLa cells […] pretreated with wortmannin for 1 hr followed by irradiation schedule for 1 hr by MDC staining based confocal microscopic analysis; assay type: functional
HeLa [19] = assay: Induction of superoxide anion generation in human HeLa cells assessed as increase in DHE fluorescence at 5 uM incubated for 1 hr in dark followed by irradiation with visible light for 1 hr under hypoxic condition in presence of tiron by DHE staining based flow cytometric analysis; conditions: time 2.0 hrs

CCN(CC)c1ccc2c(c1)O/C(=C(/C#N)c1cc[n+](CC(=O)NCCCNC(=O)OC(C)(C)C)cc1)C=C2C
selectivity ratio [1]: 2.7

CN(C)c1ccc2c(c1)O/C(=C(/C#N)c1cc[n+](C)cn1)C=C2C(F)(F)F
selectivity ratio [1]: 4.2

CN(C)c1ccc2c(c1)O/C(=C(/C#N)c1cc[n+](C)cc1)C=C2C(F)(F)F
selectivity ratio [2]: > 5.1

CCN(CC)c1ccc2c(c1)O/C(=C(/C#N)c1cc[n+](CC(F)(F)F)cc1)C=C2C
selectivity ratio [1]: 4.3 | Ratio IC50 [3]: 4.7 | Activity (HeLa [4]): inactive | Activity (HeLa [5]): inactive | Activity (HeLa [6]): inactive | Activity (HeLa [7]): inactive | Activity (HeLa [8]): Active | Activity (HeLa [9]): Active | Drug uptake [10]: Active | Drug uptake [11]: Active | Drug uptake [12]: Active | Activity (HeLa [13]): inactive | Activity (HeLa [14]): inactive | Activity (HeLa [15]): inactive | Activity (HeLa [16]): inactive | Activity [17]: Active | Activity (HeLa [18]): Active | Activity (HeLa [19]): Active
